The values below come from ChEMBL document CHEMBL3872255, “Design, synthesis and analgesic/anti-inflammatory evaluation of novel diarylthiazole and diarylimidazole derivatives towards selective COX-1 inhibitors with better gastric profile” (Bioorg Med Chem, 2017).

pIC50: −log10 of the molar value. Activity calls are given as the source filed them. The calls are words filed in the database; no cut-off is given here.

For orientation: pIC50 means −log10 of the IC50, conventionally taken in molar units. Broadly, the inhibition in vivo is the percentage by which the read-out fell short of the control.

In data set [1] the target is T1, Prostaglandin G/H synthase 1 (Ovis aries, UniProt P05979).
T1 sequence (P05979 whole entry): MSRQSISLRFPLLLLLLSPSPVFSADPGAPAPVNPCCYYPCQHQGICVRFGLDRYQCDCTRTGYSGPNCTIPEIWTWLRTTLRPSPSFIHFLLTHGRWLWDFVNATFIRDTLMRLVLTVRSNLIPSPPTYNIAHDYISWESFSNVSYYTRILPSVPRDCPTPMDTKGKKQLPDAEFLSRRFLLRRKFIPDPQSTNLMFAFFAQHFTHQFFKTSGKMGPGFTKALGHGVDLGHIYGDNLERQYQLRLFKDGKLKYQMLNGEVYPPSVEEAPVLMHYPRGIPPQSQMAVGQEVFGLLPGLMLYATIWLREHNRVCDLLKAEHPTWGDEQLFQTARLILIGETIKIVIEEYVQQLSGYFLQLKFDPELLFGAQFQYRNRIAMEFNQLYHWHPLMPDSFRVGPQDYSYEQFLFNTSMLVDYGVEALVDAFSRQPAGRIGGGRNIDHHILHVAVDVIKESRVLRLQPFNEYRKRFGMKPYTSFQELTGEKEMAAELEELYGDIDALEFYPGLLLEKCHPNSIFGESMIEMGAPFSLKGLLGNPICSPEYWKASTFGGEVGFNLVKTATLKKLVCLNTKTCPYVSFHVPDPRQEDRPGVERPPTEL
The data set is described as follows: Inhibition of ovine COX-1 assessed as reduction in oxidation of TMPD using arachidonic acid as substrate preincubated for 5 mins followed by substrate and TMPD addition measured after 5 mins by colorimetric assay.

A short description of data set [2]: Ulcerogenic effect in albino rat assessed as ulcer index […], po administered 2 to 3 days. It counts as toxicity, organism-based. The following applies: in vivo. The procedure, abridged: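 Rats were fasted 2 h, fed 2 h, then fasted 20 h, with further doses on days 2 and 3. Stomachs were rinsed in 0.9% saline and lesions scored 0-4. Ulcer index = %incidence/10 + average severity + average ulcer number.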

The species entered for data set [3] is Mus musculus. The data set is described as follows: Analgesic activity in mouse assessed as decrease in number of acetic acid-induced writhing pretreated for 1 hr followed by acetic acid challenge measured between 5 to 20 mins after acetic acid injection. It counts as functional. The procedure, abridged: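 Groups of five mice received test compound; 1 h later, 0.6% acetic acid (0.01 ml/g) was injected intraperitoneally. Writhes were counted for 15 min, from minute 5 to 20 after injection. Activity was taken as the reduction in writhing count. Diclofenac 6 mg/kg was the reference. Data are mean ± S.D., N=5, analysed by one-way ANOVA with Dunnett test.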
A general note: An intraperitoneal irritant provokes the stretching counted in writhing tests.

Data set [4] concerns Rattus norvegicus. The data set is described as follows: Anti-inflammatory activity against carrageenan-induced paw edema in albino rat assessed as paw thickness at 100 mg/kg, po pretreated for 1 hr followed by carrageenan challenge measured at 7 hrs post carrageenan challenge (reference value: 0.464 +/- 0.023 mm). It counts as functional. Background: The carrageenan paw model is a standard test of acute inflammation.

In data set [5] the test system is Rattus norvegicus. Briefly: Anti-inflammatory activity against carrageenan-induced paw edema in albino rat assessed as paw thickness at 100 mg/kg, po pretreated for 1 hr followed by carrageenan challenge measured at 1 hr post carrageenan challenge (reference value: 0.394 +/- 0.220 mm). The format is functional.
Data set [6] deals with Rattus norvegicus. Briefly: Anti-inflammatory activity against carrageenan-induced paw edema in albino rat assessed as inhibition of paw edema at 100 mg/kg, po pretreated for 1 hr followed by carrageenan challenge measured after 1 to 7 hrs relative to control. It counts as functional.
Data set [7] deals with Rattus norvegicus. Briefly: Anti-inflammatory activity against carrageenan-induced paw edema in albino rat assessed as paw thickness at 100 mg/kg, po pretreated for 1 hr followed by carrageenan challenge measured at 3 hrs post carrageenan challenge (reference value: 0.401 +/- 0.019 mm). It counts as functional.
For data set [8], the species on record is Mus musculus. Briefly: Analgesic activity in mouse assessed as number of acetic acid-induced writhing pretreated for 1 hr followed by acetic acid challenge measured between 5 to 20 mins after acetic acid injection. The format is functional. The procedure, abridged:
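Groups of five mice. Test compound given 1 h before i.p. injection of 0.6% acetic acid, 0.01 ml/g. Writhing movements counted for 15 min, from the 5th to the 20th min after injection. Diclofenac 6 mg/kg served as reference. Activity is taken as the reduction in number of writhings; mean ± S.D., N=5.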

For data set [9], the system named is Rattus norvegicus. Briefly: Anti-inflammatory activity against carrageenan-induced paw edema in albino rat assessed as paw thickness at 60 mg/kg, po pretreated for 1 hr followed by carrageenan challenge measured at 1 hr post carrageenan challenge (reference value: 0.394 +/- 0.220 mm). The format is functional.
Data set [10] deals with Rattus norvegicus. The data set is described as follows: Anti-inflammatory activity against carrageenan-induced paw edema in albino rat assessed as inhibition of paw edema at 60 mg/kg, po pretreated for 1 hr followed by carrageenan challenge measured after 1 to 7 hrs relative to control. It counts as functional.
The subject of data set [11] is Rattus norvegicus. The data set is described as follows: Anti-inflammatory activity against carrageenan-induced paw edema in albino rat assessed as paw thickness at 60 mg/kg, po pretreated for 1 hr followed by carrageenan challenge measured at 3 hrs post carrageenan challenge (reference value: 0.401 +/- 0.019 mm). The format is functional.
Data set [12] deals with Rattus norvegicus. The data set is described as follows: Anti-inflammatory activity against carrageenan-induced paw edema in albino rat assessed as paw thickness at 60 mg/kg, po pretreated for 1 hr followed by carrageenan challenge measured at 7 hrs post carrageenan challenge (reference value: 0.464 +/- 0.023 mm). The format is functional.

`O=C(Cn1cnc(-c2ccccc2)c1-c1ccccc1)N1CCCCC1`: the pIC50 in data set [1] was 5.07.

As to `COc1ccc2c(c1)c(CC(=O)O)c(C)n2C(=O)c1ccc(Cl)cc1` [INDOMETHACIN], the UI in data set [2] came out at 19.5.

With `CN1CCN(C(=O)CNc2nc(-c3ccccc3)c(-c3ccccc3)s2)CC1`, the result in the data set filed under Mus musculus [3] was Active. In addition, the Activity in the data set on Rattus norvegicus [4] is recorded as 0.205 mm; in the data set on Rattus norvegicus [5], 0.173 mm; with Rattus norvegicus [7], 0.197 mm. Further, the inhibition in vivo at 100 mg/kg in the data set with Rattus norvegicus [6] turned out to be 54.3%. Also, the pIC50 in data set [1] is 5.52.

With `COc1ccc(-c2nc(NCC(=O)O)sc2-c2ccc(OC)cc2)cc1`, the Activity is 0.251 mm with Rattus norvegicus [4], 10.67 - 14.4 in the data set listed under Mus musculus [8], 0.165 mm in the data set on Rattus norvegicus [5] and 0.213 mm in the data set with Rattus norvegicus [7]. The UI in [2] amounted to 8.5. Besides, the pIC50 in data set [1] was 6.49.

For the compound `COc1ccc(-c2ncn(CC(=O)N3CCOCC3)c2-c2ccc(OC)cc2)cc1`, the outcome in the data set listed under Mus musculus [3] was Active. Moreover, the figures for the Activity in the data set on Rattus norvegicus [4], in the data set on Rattus norvegicus [5] and in the data set with Rattus norvegicus [7] were 0.19 mm, 0.146 mm and 0.159 mm, respectively. In addition, the inhibition in vivo at 100 mg/kg with Rattus norvegicus [6] stood at 60.8%. In addition, the pIC50 in data set [1] was 5.29.

In the case of `O=C(Cn1cnc(-c2ccccc2)c1-c1ccccc1)N1CCOCC1`, the result in the data set listed under Mus musculus [3] was Active. Further, the Activity was 0.218 mm with Rattus norvegicus [4], 0.166 mm in the data set on Rattus norvegicus [5] and 0.186 mm with Rattus norvegicus [7]. For the same compound, in the data set with Rattus norvegicus [6], the inhibition in vivo at 100 mg/kg was 54.5%. Moreover, in data set [1], the pIC50 is 5.20.

For `COc1ccc(-c2nc(NCC(=O)N3CCN(C)CC3)sc2-c2ccc(OC)cc2)cc1`, the outcome in the data set listed under Mus musculus [3] was Active. Moreover, the figures for the Activity in the data set on Rattus norvegicus [4], with Rattus norvegicus [5] and in the data set on Rattus norvegicus [7] were 0.172 mm, 0.144 mm and 0.163 mm, respectively. The inhibition in vivo at 100 mg/kg in the data set on Rattus norvegicus [6] was 61.9%. For the same compound, in [1], the negative-log IC50 (pIC50) is 5.57.

Consider `O=C(O)CNc1nc(-c2ccccc2)c(-c2ccccc2)s1`, for which the values for the Activity in the data set on Rattus norvegicus [4], with Rattus norvegicus [5] and in the data set with Rattus norvegicus [7] were 0.231 mm, 0.166 mm and 0.185 mm, respectively. In addition, the inhibition in vivo at 100 mg/kg with Rattus norvegicus [6] is 54%. For the same compound, the UI in data set [2] is recorded as 9.39. Further, the pIC50 in data set [1] is 6.38.

With `COc1ccc(-c2ncn(CC(=O)N3CCCCC3)c2-c2ccc(OC)cc2)cc1`, in data set [1], the pIC50 is 5.13.

With `O=C(O)Cc1ccccc1Nc1c(Cl)cccc1Cl` [DICLOFENAC], the Activity with Rattus norvegicus [9] was found to be 0.09 mm; with Rattus norvegicus [11] it was 0.06 mm; in the data set listed under Mus musculus [8], 24; in the data set on Rattus norvegicus [12] it was 0.04 mm. Moreover, the inhibition in vivo at 60 mg/kg with Rattus norvegicus [10] amounted to 84.5%.

For `COc1ccc(-c2ncn(CC(=O)O)c2-c2ccc(OC)cc2)cc1`, the Activity in the data set on Rattus norvegicus [4] is on record as 0.215 mm; in the data set filed under Mus musculus [8], 10.67 - 14.4; with Rattus norvegicus [5], 0.149 mm; in the data set with Rattus norvegicus [7] it was 0.18 mm. The inhibition in vivo at 100 mg/kg with Rattus norvegicus [6] was found to be 57%. The UI in data set [2] stood at 9.75. The pIC50 in data set [1] was 6.27.

On to `O=C(CNc1nc(-c2ccccc2)c(-c2ccccc2)s1)N1CCOCC1`, for which the outcome in the data set listed under Mus musculus [3] was Active. The Activity in the data set with Rattus norvegicus [4] is 0.192 mm; in the data set on Rattus norvegicus [5], 0.148 mm; in the data set on Rattus norvegicus [7] it was 0.167 mm. In addition, in the data set on Rattus norvegicus [6], the inhibition in vivo at 100 mg/kg came to 59.8%. The pIC50 in [1] was 5.24.

Take `COc1ccc(-c2nc(NCC(=O)N3CCOCC3)sc2-c2ccc(OC)cc2)cc1`: the outcome in the data set filed under Mus musculus [3] was Active. Moreover, the Activity in the data set with Rattus norvegicus [4] is 0.213 mm; with Rattus norvegicus [5] it was 0.17 mm; in the data set on Rattus norvegicus [7], 0.19 mm. Besides, the inhibition in vivo at 100 mg/kg in the data set with Rattus norvegicus [6] is 54.5%. The pIC50 in data set [1] is 5.40.

For the compound `COc1ccc(-c2ncn(CC(=O)N3CCN(C)CC3)c2-c2ccc(OC)cc2)cc1`, the result in the data set listed under Mus musculus [3] was Active. The Activity with Rattus norvegicus [4] is 0.152 mm; with Rattus norvegicus [5] it was 0.17 mm; in the data set on Rattus norvegicus [7], 0.191 mm. In addition, the inhibition in vivo at 100 mg/kg in the data set on Rattus norvegicus [6] stood at 58.8%. The pIC50 in data set [1] was 5.51.

Take `O=C(O)Cn1cnc(-c2ccccc2)c1-c1ccccc1`: the Activity with Rattus norvegicus [4] is 0.235 mm; in the data set listed under Mus musculus [8], 10.67 - 14.4; in the data set with Rattus norvegicus [5], 0.161 mm; in the data set on Rattus norvegicus [7] it was 0.189 mm. Besides, the inhibition in vivo at 100 mg/kg in the data set with Rattus norvegicus [6] was determined as 53.8%. For the same compound, the UI in [2] is on record as 13.3. Moreover, in [1], the pIC50 is 6.17.

For `CN1CCN(C(=O)Cn2cnc(-c3ccccc3)c2-c2ccccc2)CC1`, the outcome in the data set filed under Mus musculus [3] was Active. Besides, the Activity in the data set with Rattus norvegicus [4] turned out to be 0.182 mm; in the data set on Rattus norvegicus [5], 0.147 mm; in the data set with Rattus norvegicus [7], 0.168 mm. In the data set with Rattus norvegicus [6], the inhibition in vivo at 100 mg/kg was 60.5%. Further, the pIC50 in data set [1] was 5.38.

As for `COc1ccc(-c2nc(NCC(=O)N3CCCCC3)sc2-c2ccc(OC)cc2)cc1`, the pIC50 in data set [1] was 5.22.

On to `O=C(CNc1nc(-c2ccccc2)c(-c2ccccc2)s1)N1CCCCC1`, for which the pIC50 in data set [1] is 5.10.
